Experimental data taken from article PMC10757425 (Toxicology, 2023).
Entries after “also recorded” stand apart in the source; their conditions may differ.

Assays:
[1] = OH-PCB disposition in serum and tissues by GC-MS/MS; format: in vivo, Sprague-Dawley rats; conditions: for detection in serum, brain, liver, and lung / rank order of levels across serum and tissues: male rats, 28 days of 4-52 implant exposure
Method in brief: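 Male Sprague-Dawley rats received a subcutaneous polymeric implant (1.3 ± 0.1 mg/g body weight) on the back at PND 28, loaded at 0, 1, 5 or 10% (w/w) test compound, for 28 days. Tissues (n=8/group) were homogenized in 2-propanol and liquid-liquid extracted, with surrogate-recovery and internal-standard correction. LOD came from sham tissues (mean + t0.01 × SD).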

Sprague-Dawley rats [2] = assay: Hole Board Test; format: in vivo
Method in brief: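 Implant-exposed rats (n=15/group) were tested blind on exposure days 24–28. Each rat was released centrally for 5 min. Distance and head dips (ears passing through a hole) were video-tracked. Analysis: one-way ANOVA with Fisher's LSD; mean ± SD.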

[3] = In vivo exposure dosimetry: 4-52 remaining in retrieved subcutaneous implants; set-up: species or system Sprague-Dawley rats; conditions: for In vivo exposure: 4-52 remaining in the implant / In vivo exposure: 4-52 remaining in the implant (%): subcutaneous implant, 28 days, male rats
Method in brief: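 Male rats carried s.c. implants (0, 1, 5 or 10% w/w; 1.3 ± 0.1 mg/g bw) from PND 28 for 28 days. Retrieved implants were dissolved in 10 mL DCM, diluted 3-fold and read by UV/Vis at 285 nm against a matrix-matched calibration curve. Internal dose was taken as total load minus remaining amount, assuming 100% bioavailability.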

[4] = In vitro release from polymeric implants; conditions: after 28 days
Sprague-Dawley rats [5] = assay: Histopathology; format: in vivo; conditions: for prevalence of minimal liver inflammation (% of evaluated slides): sham 37.5%
Method in brief: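 After 28 days of implant exposure, brain, accessory lobe of right lung and left lateral liver lobe were formalin-fixed and H&E stained (8 rats/group, 2 per cohort, random). A veterinary pathologist scored brain regions (prefrontal cortex, striatum, hippocampus, cerebellum) and lung and liver for inflammation (any immune cells), hemorrhage, edema, necrosis, apoptosis and morphology. Brain was also scored for gliosis; lung and liver for extramedullary hematopoiesis.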

Sprague-Dawley rats [6] = assay: Elevated Plus Maze; format: in vivo
Sprague-Dawley rats [7] = assay: Y-maze; format: in vivo
Sprague-Dawley rats [8] = assay: Open Field Test; format: in vivo; conditions: between the groups at any time epoch, two-way ANOVA
Method in brief: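 Implant-exposed rats (n=15/group) were tested blind during exposure days 24–28. The opaque rectangular arena (~5000 cm2, 50 cm walls) was divided into central and outer zones. Each rat started in the center and explored freely for 30 min on two consecutive days. Overhead video tracking recorded distance travelled in 5-min epochs. Analysis: two-way ANOVA.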

[9] = General toxicity assessment; format: in vivo, Sprague-Dawley rats
Method in brief: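 Rats arrived at 21 days old and were acclimated 7 days. At PND 28, under isoflurane with 1 mg/kg s.c. meloxicam, they received s.c. implants with 0, 1, 5 or 10% w/w test compound (1.3 ± 0.1 mg/g bw), n=15/group. Surgical site and behaviour were checked daily for 5 days. At PND 56, blood was taken by cardiac puncture, rats were perfused with cold PBS and organs harvested.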

rats = conditions: developmental exposure via the maternal diet, ref Boix et al., 2010; cited from earlier work
[10] = administered orally with corn oil; ref Rostami and Juhasz, 2011; cited from earlier work
[11] = rats, dip-coated implants; ref Aqil et al. (2014); cited from earlier work
[12] = 45-day study, female rats; ref Aqil et al., 2014; cited from earlier work

## Oc1cc(Cl)c(-c2cc(Cl)c(O)cc2Cl)cc1Cl [4,4’-52, 4,4’-dihydroxy-2,2’,5,5’-tetrachlorobiphenyl]
[1]; after 4-52 implant exposure
  detection in the brain: only found in the medium and high-dose groups
  detection in the lung: detected
  presence in the serum and liver: present in the serum and liver from all exposure groups
[1]
  detection in serum, brain, liver, and lung: detected
  rank order of levels across serum and tissues: serum > lung > liver > brain

## Oc1cc(Cl)c(-c2cc(Cl)ccc2Cl)cc1Cl [4-52, 2,2’,5,5’-tetrachlorobiphenyl-4-ol]
[1]; all compartments
  levels in serum and tissues versus 4-52 dose: increased with increasing 4-52 doses
[1]
  detection in serum, brain, liver, and lung: detected
  rank order of levels across serum and tissues: serum >> liver > lung > brain
Sprague-Dawley rats [2]; exposed vs sham groups, one-way ANOVA, p = 0.297
  Hole Board Test total distance traveled: no significant differences
Sprague-Dawley rats [2]; exposed vs sham groups, one-way ANOVA, p = 0.433
  Hole Board Test number of head dipping: no significant differences; also recorded: did not affect
Sprague-Dawley rats [2]; medium-exposed rats, post hoc Fisher’s LSD, p = 0.071
  Hole Board Test total distance traveled: slightly reduced; also recorded: trend of a decrease
[3]; High group, 10% load
  In vivo exposure: 4-52 remaining in the implant: 0.80 ± 0.40 mg
  In vivo exposure: 4-52 remaining in the implant (%): 6.9 ± 3.1%
[3]; Low group, 1% load
  In vivo exposure: 4-52 remaining in the implant: 0.06 ± 0.02 mg
  In vivo exposure: 4-52 remaining in the implant (%): 5.8 ± 2.3%
[3]; Medium group, 5% load
  In vivo exposure: 4-52 remaining in the implant: 0.40 ± 0.20 mg
  In vivo exposure: 4-52 remaining in the implant (%): 6.3 ± 2.8%
[3]; after 28 days of exposure, range over loads
  4-52 left in the implants after in vivo exposure: 5.8-6.9%
[4]; High group, 10% load
  In vitro release: 4-52 remaining in the implant (%): 5.2 ± 1.1%
[4]; Low group, 1% load
  In vitro release: 4-52 remaining in the implant (%): 3.4 ± 0.9%
[4]; Medium group, 5% load
  In vitro release: 4-52 remaining in the implant (%): 2.9 ± 1.8%
Sprague-Dawley rats [5]; exposed or sham rats, 28 days
  histopathological evaluation of brain and lung: no overt treatment-specific lesions
Sprague-Dawley rats [5]; high dose group
  prevalence of minimal liver inflammation (% of evaluated slides): 75%
Sprague-Dawley rats [5]; low dose group
  prevalence of minimal liver inflammation (% of evaluated slides): 12.5%
Sprague-Dawley rats [5]; medium dose group
  prevalence of minimal liver inflammation (% of evaluated slides): 25%
Sprague-Dawley rats [6]; high group, did not reach statistical significance, p = 0.076
  Elevated Plus Maze time in the open arm: marginally increased
Sprague-Dawley rats [6]; high-exposed group vs sham, post hoc Fisher’s LSD, p = 0.043
  Elevated Plus Maze time in the enclosed arm: significantly decreased
Sprague-Dawley rats [6]; medium exposed group, post hoc Fisher’s LSD, p = 0.097
  Elevated Plus Maze distance traveled in the enclosed arm: trend of reduction; also recorded: decreased
Sprague-Dawley rats [7]; all exposure groups, one-way ANOVA, p = 0.262
  Y-maze percentage of spontaneous alternation: no significant changes; also recorded: did not affect
Sprague-Dawley rats [7]; all exposure groups, one-way ANOVA, p = 0.300
  Y-maze total distance traveled: no significant changes
Sprague-Dawley rats [7]; all exposure groups, one-way ANOVA, p = 0.342
  Y-maze number of total entries: no significant changes
Sprague-Dawley rats [7]; medium-exposed group vs sham, post hoc Fisher’s LSD, p = 0.067
  Y-maze total distance traveled: trend to decrease; also recorded: trend of a decrease
Sprague-Dawley rats [7]; medium-exposed group vs sham, post hoc Fisher’s LSD, p = 0.087
  Y-maze total number of entries: trend to decrease; also recorded: trend of a decrease
Sprague-Dawley rats [8]
  Open Field Test locomotor activity (travel distance) in 5 min epochs over 30 min: no significant differences; also recorded: not altered
[9]; end of 28-day study
  implantation site: no signs of adverse effects
[9]; implants with 0, 1, 5 or 10% of 4-52, 28 days
  adverse outcomes throughout the study: No adverse outcomes
[9]; implants with 1, 5, 10% 4-52 vs sham, 28 days
  body weight gain: No significant differences
[9]; subcutaneous 4-52 exposure, 28 days
  other organ weights: no significant effects; also recorded: no other organ weights were affected
[9]; subcutaneous 4-52 exposure, 28 days, p < 0.001
  relative liver weight (% of body weight): decreased dose-dependently; also recorded: significant decrease

## Clc1ccc(Cl)c(-c2cc(Cl)ccc2Cl)c1 [PCB 52, 2,2’,5,5’-Tetrachlorobiphenyl]
rats
  Y-maze performance: did not affect
  motor coordination: impaired
[10]
  oral bioavailability rate: 52.9%

## Clc1ccc(-c2cc(Cl)c(Cl)c(Cl)c2)cc1Cl [PCB 126]
[11]
  liver weights compared to sham controls: significantly increased
[12]
  released from polymeric implants in vivo: 49%

## Clc1cc(Cl)c(-c2cc(Cl)c(Cl)cc2Cl)cc1Cl [PCB 153]
[12]
  released from polymeric implants in vivo: 73%
